Results reported in ChEMBL document CHEMBL3808325, “Discovery and Optimization of Macrocyclic Quinoxaline-pyrrolo-dihydropiperidinones as Potent Pim-1/2 Kinase Inhibitors” (ACS Med Chem Lett, 2016).
Values after ≈ are worked out from the molar mass of the structure shown.

How the values were obtained:
[1] = system: Mus musculus; assay: Toxicity in human KMS-12-BM cells xenografted SCID-beige mouse assessed as effect on body weight at 10 to 100 mg/kg, po qd; type: organism-based; conditions: in vivo
In short: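 Tolerability followed in KMS-12-BM xenograft mice given oral doses once daily at 10, 25, 50 or 100 mg/kg over a 16-day efficacy study. Body weight monitored throughout.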

[2] = biological target: T1, Serine/threonine-protein kinase pim-2 (Homo sapiens, UniProt Q9P1W9); assay: Inhibition of human full-length Pim2 expressed in Escherichia coli assessed as phosphorylation of biotinylated BAD peptide at Ser 112 preincubated for 30 mins followed by substrate addition measured after 1 hr by HTRF assay
In short: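 Cell-free kinase assay using recombinant Pim-1 or Pim-2. Read-out is phosphorylation of a short BAD peptide sequence spanning Ser-112.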
Target sequence in this assay (Q9P1W9 whole entry): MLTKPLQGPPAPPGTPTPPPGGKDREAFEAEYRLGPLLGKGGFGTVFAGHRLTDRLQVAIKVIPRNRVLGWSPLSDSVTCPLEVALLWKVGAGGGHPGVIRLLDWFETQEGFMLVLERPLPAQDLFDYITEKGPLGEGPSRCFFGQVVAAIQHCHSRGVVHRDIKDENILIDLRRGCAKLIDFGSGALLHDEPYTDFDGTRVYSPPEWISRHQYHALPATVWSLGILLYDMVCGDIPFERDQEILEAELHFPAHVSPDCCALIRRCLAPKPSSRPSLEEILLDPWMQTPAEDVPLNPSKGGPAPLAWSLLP

[3] = Equilibrium solubility of compound in PBS by HPLC analysis; type: physicochemical
[4] = biological target: Dual specificity protein kinase CLK1 (Homo sapiens) (UniProt P49759); assay: Inhibition of human CLK1 assessed as remaining enzyme activity at 1 uM by KINOMEscan assay
In short: (§1)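 scanMAX KINOMEscan panel of 392 nonmutant kinases, compound tested at 1 μM. Result expressed as percent of control (POC). S(10) and S(1) scores are the fraction of kinases with POC below 10% and below 1%.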

[5] = biological target: Dual specificity protein kinase CLK2 (Homo sapiens) (UniProt P49760); assay: Inhibition of human CLK2 assessed as remaining enzyme activity at 1 uM by KINOMEscan assay; in short: as §1
Sequence of Dual specificity protein kinase CLK2 (Homo sapiens) (P49760 whole entry, looked up): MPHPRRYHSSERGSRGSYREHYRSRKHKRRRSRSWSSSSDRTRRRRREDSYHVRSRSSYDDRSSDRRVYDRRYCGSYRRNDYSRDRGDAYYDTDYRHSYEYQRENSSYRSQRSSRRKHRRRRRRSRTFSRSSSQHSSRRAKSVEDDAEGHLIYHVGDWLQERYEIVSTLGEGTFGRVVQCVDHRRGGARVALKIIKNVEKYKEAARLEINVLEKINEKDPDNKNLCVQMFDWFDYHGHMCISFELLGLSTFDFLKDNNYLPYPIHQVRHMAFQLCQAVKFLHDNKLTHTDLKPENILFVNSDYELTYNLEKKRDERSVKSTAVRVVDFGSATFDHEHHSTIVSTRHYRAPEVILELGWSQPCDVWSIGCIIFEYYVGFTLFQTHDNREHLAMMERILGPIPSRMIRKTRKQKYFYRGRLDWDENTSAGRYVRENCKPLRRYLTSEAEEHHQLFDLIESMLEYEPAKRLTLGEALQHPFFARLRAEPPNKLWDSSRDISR

[6] = biological target: Dual specificity tyrosine-phosphorylation-regulated kinase 1A (Homo sapiens) (UniProt Q13627); assay: Inhibition of human DYRK1A assessed as remaining enzyme activity at 1 uM by KINOMEscan assay; in short: as §1
[7] = biological target: Homeodomain-interacting protein kinase 3 (Homo sapiens) (UniProt Q9H422); assay: Inhibition of human HIPK3 assessed as remaining enzyme activity at 1 uM by KINOMEscan assay; in short: as §1
Sequence of Homeodomain-interacting protein kinase 3 (Homo sapiens) (Q9H422 whole entry, looked up): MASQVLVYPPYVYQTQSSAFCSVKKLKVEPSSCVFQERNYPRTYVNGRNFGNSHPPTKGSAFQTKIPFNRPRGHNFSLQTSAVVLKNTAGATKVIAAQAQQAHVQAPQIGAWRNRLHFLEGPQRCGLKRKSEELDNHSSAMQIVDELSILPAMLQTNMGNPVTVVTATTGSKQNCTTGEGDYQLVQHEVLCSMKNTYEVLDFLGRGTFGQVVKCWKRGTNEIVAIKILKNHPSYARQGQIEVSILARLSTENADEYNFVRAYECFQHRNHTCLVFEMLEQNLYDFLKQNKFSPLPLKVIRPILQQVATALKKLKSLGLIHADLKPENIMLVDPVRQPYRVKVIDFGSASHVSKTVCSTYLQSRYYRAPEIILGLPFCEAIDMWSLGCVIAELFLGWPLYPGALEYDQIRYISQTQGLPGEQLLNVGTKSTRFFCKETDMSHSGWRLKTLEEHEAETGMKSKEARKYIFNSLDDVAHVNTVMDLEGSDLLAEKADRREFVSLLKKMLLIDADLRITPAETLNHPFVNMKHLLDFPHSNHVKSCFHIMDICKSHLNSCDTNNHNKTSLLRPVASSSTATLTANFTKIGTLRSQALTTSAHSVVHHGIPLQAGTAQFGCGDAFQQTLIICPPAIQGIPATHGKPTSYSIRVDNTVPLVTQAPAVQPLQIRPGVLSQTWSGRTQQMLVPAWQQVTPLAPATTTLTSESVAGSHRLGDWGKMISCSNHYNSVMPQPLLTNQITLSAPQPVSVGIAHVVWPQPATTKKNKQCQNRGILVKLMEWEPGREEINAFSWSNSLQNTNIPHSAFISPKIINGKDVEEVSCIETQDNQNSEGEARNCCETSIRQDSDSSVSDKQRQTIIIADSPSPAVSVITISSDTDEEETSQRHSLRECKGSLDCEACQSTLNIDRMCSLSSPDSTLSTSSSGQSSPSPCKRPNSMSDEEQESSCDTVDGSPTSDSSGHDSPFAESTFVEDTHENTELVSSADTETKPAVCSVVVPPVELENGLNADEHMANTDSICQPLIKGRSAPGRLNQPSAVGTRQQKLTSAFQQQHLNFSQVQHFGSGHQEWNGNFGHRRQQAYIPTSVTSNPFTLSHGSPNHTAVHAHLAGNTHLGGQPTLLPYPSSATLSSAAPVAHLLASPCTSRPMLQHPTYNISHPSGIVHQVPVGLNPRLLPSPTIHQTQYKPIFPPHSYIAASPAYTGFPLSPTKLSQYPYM

[8] = biological target: Myosin light chain kinase family member 4 (Homo sapiens) (UniProt Q86YV6); assay: Inhibition of human MYLK4 assessed as remaining enzyme activity at 1 uM by KINOMEscan assay; in short: as §1
Sequence of Myosin light chain kinase family member 4 (Homo sapiens) (Q86YV6 whole entry): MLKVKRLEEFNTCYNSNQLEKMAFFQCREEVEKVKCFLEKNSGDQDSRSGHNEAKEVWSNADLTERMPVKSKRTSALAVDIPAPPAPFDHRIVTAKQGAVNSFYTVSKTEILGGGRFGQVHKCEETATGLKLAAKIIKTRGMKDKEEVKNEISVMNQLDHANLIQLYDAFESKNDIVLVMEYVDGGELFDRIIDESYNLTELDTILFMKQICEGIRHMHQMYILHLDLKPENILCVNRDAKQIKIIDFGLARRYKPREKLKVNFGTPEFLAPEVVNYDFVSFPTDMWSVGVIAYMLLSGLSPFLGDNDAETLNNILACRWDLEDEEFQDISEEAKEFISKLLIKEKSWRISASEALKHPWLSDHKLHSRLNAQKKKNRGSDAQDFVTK

[9] = biological target: Mitogen-activated protein kinase 15 (Homo sapiens) (UniProt Q8TD08); assay: Inhibition of human MAPK15 assessed as remaining enzyme activity at 1 uM by KINOMEscan assay; in short: as §1
Sequence of Mitogen-activated protein kinase 15 (Homo sapiens) (Q8TD08 whole entry): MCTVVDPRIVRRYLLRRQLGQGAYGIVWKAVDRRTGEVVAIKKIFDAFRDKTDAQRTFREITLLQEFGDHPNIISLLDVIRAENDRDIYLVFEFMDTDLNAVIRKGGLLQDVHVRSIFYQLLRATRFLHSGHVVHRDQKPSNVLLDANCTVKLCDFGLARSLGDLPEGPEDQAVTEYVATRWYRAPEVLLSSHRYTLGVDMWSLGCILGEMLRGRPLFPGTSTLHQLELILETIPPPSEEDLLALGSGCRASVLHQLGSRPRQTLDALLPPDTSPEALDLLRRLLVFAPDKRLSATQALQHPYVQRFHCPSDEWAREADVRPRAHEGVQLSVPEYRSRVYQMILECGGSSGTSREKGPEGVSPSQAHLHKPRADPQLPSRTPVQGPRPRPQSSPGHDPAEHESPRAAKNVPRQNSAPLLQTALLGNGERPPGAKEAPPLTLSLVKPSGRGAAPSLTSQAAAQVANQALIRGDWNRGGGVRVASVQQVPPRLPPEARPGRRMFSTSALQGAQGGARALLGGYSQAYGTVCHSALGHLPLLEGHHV

[10] = biological target: Serine/threonine-protein kinase haspin (Homo sapiens) (UniProt Q8TF76); assay: Inhibition of human haspin assessed as remaining enzyme activity at 1 uM by KINOMEscan assay; in short: as §1
Sequence of Serine/threonine-protein kinase haspin (Homo sapiens) (Q8TF76 whole entry): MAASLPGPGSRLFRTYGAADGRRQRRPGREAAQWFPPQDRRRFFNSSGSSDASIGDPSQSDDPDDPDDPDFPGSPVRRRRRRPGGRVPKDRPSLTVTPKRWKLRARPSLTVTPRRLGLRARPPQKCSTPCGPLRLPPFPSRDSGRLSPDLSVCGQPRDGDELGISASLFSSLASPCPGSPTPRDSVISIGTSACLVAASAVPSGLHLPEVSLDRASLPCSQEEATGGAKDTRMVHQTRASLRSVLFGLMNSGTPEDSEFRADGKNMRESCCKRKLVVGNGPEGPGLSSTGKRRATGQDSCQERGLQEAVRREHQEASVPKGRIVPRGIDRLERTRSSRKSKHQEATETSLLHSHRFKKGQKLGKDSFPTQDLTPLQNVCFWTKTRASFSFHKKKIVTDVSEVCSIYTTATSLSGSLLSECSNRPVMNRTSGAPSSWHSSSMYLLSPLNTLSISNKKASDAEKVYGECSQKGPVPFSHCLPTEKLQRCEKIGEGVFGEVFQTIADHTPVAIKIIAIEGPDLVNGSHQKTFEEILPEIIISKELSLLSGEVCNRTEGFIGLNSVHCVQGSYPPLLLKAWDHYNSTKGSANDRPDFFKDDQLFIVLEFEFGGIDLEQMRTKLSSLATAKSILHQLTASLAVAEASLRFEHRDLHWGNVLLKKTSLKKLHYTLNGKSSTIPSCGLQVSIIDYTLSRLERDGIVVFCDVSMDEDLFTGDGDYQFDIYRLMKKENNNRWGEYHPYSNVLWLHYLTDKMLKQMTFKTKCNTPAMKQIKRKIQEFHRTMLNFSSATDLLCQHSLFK

[11] = biological target: Mitogen-activated protein kinase kinase kinase 19 (Homo sapiens) (UniProt Q56UN5); assay: Inhibition of human YSK4 assessed as remaining enzyme activity at 1 uM by KINOMEscan assay; in short: as §1
[12] = biological target: Serine/threonine-protein kinase pim-1 (Homo sapiens, UniProt P11309); assay: Inhibition of human PIM1 assessed as remaining enzyme activity at 1 uM by KINOMEscan assay
Sequence of Serine/threonine-protein kinase pim-1 (P11309 whole entry, looked up): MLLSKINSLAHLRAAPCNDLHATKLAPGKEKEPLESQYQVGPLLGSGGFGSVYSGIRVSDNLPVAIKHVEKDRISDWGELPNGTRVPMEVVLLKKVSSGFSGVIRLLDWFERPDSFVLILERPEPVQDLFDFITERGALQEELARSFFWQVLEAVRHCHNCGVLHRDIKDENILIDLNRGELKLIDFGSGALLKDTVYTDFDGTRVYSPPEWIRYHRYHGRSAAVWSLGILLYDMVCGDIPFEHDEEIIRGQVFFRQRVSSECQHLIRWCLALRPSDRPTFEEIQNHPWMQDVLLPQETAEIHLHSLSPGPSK
In short: (§2)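 Profiled at 1 μM compound across a scanMAX KINOMEscan panel of 392 nonmutant kinases. Activity is reported as percent-of-control (POC). Panel-wide S(10) and S(1) selectivity scores are the fraction of kinases with POC below 10% and below 1%.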

[13] = biological target: T1, Serine/threonine-protein kinase pim-2; assay: Inhibition of human PIM2 assessed as remaining enzyme activity at 1 uM by KINOMEscan assay; in short: as §2
Target sequence in this assay (Q9P1W9 whole entry, looked up): as the sequence (Q9P1W9 whole entry) above

[14] = biological target: Serine/threonine-protein kinase pim-3 (Homo sapiens) (UniProt Q86V86); assay: Inhibition of human PIM3 assessed as remaining enzyme activity at 1 uM by KINOMEscan assay; in short: as §2
[15] = biological target: Casein kinase I isoform gamma-2 (Homo sapiens) (UniProt P78368); assay: Inhibition of full-length human CSNK1G2 expressed in bacterial system assessed as remaining enzyme activity at 1 uM by KINOMEscan assay; in short: as §1
[16] = biological target: Casein kinase I isoform delta (Homo sapiens) (UniProt P48730); assay: Inhibition of full-length human CSNK1D expressed in bacterial system assessed as remaining enzyme activity at 1 uM by KINOMEscan assay; in short: as §1
Sequence of Casein kinase I isoform delta (Homo sapiens) (P48730 whole entry, looked up, canonical isoform): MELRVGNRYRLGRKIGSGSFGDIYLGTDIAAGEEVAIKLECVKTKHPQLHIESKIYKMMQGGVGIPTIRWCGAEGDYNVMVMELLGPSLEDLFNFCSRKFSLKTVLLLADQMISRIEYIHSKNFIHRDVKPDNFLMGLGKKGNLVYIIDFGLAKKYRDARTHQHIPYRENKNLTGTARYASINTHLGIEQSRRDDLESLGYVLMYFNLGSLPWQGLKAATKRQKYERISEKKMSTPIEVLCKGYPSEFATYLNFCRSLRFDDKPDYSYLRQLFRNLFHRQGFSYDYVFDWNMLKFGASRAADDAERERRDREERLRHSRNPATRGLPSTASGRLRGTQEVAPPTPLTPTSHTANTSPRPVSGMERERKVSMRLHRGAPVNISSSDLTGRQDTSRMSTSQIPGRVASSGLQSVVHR

[17] = biological target: Casein kinase II subunit alpha (Homo sapiens) (UniProt P68400); assay: Inhibition of full-length human CSNK2A1 expressed in mammalian system assessed as remaining enzyme activity at 1 uM by KINOMEscan assay; in short: as §1
[18] = Drug metabolism in rat liver microsomes assessed as compound turnover at 1 uM incubated for 30 mins; type: ADME; conditions: read-out: Drug metabolism
[19] = Drug metabolism in human liver microsomes assessed as compound turnover at 1 uM incubated for 30 mins; type: ADME; conditions: read-out: Drug metabolism
[20] = Protein binding in rat assessed as as fraction unbound at 5 uM by rapid equilibrium dialysis method; type: ADME; conditions: plasma
[21] = Apparent permeability in pig LLC-PK1 cells at 5 uM; type: ADME, cell-based, Sus scrofa
[22] = Oral bioavailability in Sprague-Dawley rat at 5 mg/kg; type: ADME, organism-based; conditions: in vivo
In short: (§3)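 Pharmacokinetics in male Sprague–Dawley rats. Clearance also expressed as a percentage of liver blood flow. Oral bioavailability determined.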

[23] = Volume of distribution at steady state in Sprague-Dawley rat at 2 mg/kg, iv; type: ADME, organism-based; conditions: in vivo, read-out: Vdss; in short: as §3
[24] = Half life in Sprague-Dawley rat at 2 mg/kg, iv; type: ADME, organism-based; conditions: in vivo; in short: as §3
[25] = Cytotoxicity against human KMS-12-BM cells after 72 hrs by cell titer-glo luminescence assay; type: functional, cell-based
[26] = system: KMS-12-BM; assay: Antitumor activity against human KMS-12-BM cells xenografted in orally dosed SCID-beige mouse administered as qd relative to vehicle control; type: functional, organism-based
In short: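 Mouse KMS-12-BM xenograft efficacy study running 16 days. Oral dosing once daily at 10, 25, 50 or 100 mg/kg. Tumor volume compared with vehicle-treated controls.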

[27] = system: Mus musculus; assay: In vivo inhibition of Pim1/2-mediated BAD protein phosphorylation at Ser-112 in human KMS-12-BM cells xenografted in SCID-beige mouse assessed as pBAD level at 50 mg/kg, po administered as single dose measured after 6 hrs by meso scale discovery assay; type: functional; set-up: scale not given: the % may be the effect or the level left
In short: (§4)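 KMS-12-BM xenograft mice given a single oral dose of 25, 50 or 100 mg/kg. Tumor Ser-112 pBAD measured at time points through 16 h postdose. EC50 obtained by fitting all individual total plasma concentration–pBAD response data. Unbound value derived from mouse plasma fraction unbound.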

[28] = system: Mus musculus; assay: In vivo inhibition of Pim1/2-mediated BAD protein phosphorylation at Ser-112 in human KMS-12-BM cells xenografted in SCID-beige mouse assessed as pBAD level at 25 mg/kg, po administered as single dose measured after 16 hrs by meso scale discovery assay; type: functional; set-up: scale not given: the % may be the effect or the level left; in short: as §4
[29] = system: Mus musculus; assay: In vivo inhibition of Pim1/2-mediated BAD protein phosphorylation at Ser-112 in human KMS-12-BM cells xenografted in SCID-beige mouse assessed as pBAD level at 50 mg/kg, po administered as single dose measured after 16 hrs by meso scale discovery assay; type: functional; set-up: scale not given: the % may be the effect or the level left; in short: as §4
[30] = Fraction unbound in SCID-beige mouse plasma at 5 uM by LC/MS analysis; type: ADME, cell-free
[31] = system: Plasma; assay: Free plasma concentration in SCID-beige mouse at 5 uM by LC/MS analysis; type: ADME, cell-free

With Cc1nc2cccc3c2nc1N[C@H](C)/C=C\C[C@H]1CNC(=O)c2cc-3[nH]c21 the Activity [1] was “Non-toxic”, the IC50 [2] was 0.5 nM and the solubility thermodynamic [3] was 40 µM (≈ 14.4 µg/mL). For the same molecule, the Activity [4] was < 10%, the Activity [5] was < 10% and the Activity [6] was < 10%. For the same molecule, the Activity [7] was < 10%, the Activity [8] was < 10% and the Activity [9] was < 10%. For the same molecule, the Activity [10] was < 10%, the Activity [11] was < 10% and the Activity [12] was < 10%. For the same molecule, the Activity [13] was < 10%, the Activity [14] was < 10% and the Activity [15] was < 10%. The Activity [16] was < 10%, the Activity [17] was < 10% and the metabolised at 0.5 h, 1 µM [18] was 39%. It also gave a metabolised at 0.5 h, 1 µM [19] of 24%, a fraction unbound at 5 µM [20] of 0.007 and a Papp at 5 µM [21] of 29 ×10⁻⁶ cm/s. It also gave a bioavailability [22] of 48%, a Vd [23] of 1.5 L/kg and a half-life [24] of 4 h. For the same molecule, the IC50 [25] was 151 nM, the TGI [26] was “Dose-dependent effect” and the Activity [27] was 60%. The Activity [28] was 0%, the Activity [29] was 8% and the fraction unbound at 5 µM [30] was 0.0084. The “Cp(f)” value [31] was 30 nM.
